One may read the IC50 as the concentration that inhibits the measured activity by half. As usually defined, the half-life is how long it takes for the measured level to halve. Broadly, the CC50 is the concentration at which the toxic effect on the cells reaches its halfway point.

Series [1] addresses Human immunodeficiency virus type 1 reverse transcriptase (Human immunodeficiency virus 1, UniProt Q72547). Kind of series: Inhibition of RNA-dependent DNA polymerase activity of wild type HIV1 reverse transcriptase.
Series [2] addresses Human immunodeficiency virus type 1 reverse transcriptase (Human immunodeficiency virus 1, UniProt Q72547, Y181C). In words: Inhibition of RNA-dependent DNA polymerase activity of HIV1 reverse transcriptase Y181C mutant.
For series [3], the system named is Human immunodeficiency virus 1. In words: Antiviral activity against HIV1 NL4-3 in HeLaP4 reporter cell assessed as virus replication by FluorAceTM beta-galactosidase reporter assay. The note with it: Human immunodeficiency virus 1, NL4-3, HeLaP4. The class given is functional, organism-based. Put shortly: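 Antiviral IC50 reported as the geometric mean of at least three independent experiments, with standard deviation given.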
(A reporter such as luciferase makes a cellular process visible.)

The nature of series [4]: Metabolic stability in human liver microsomes assessed as half life. The class given is ADME, Microsome.
Series [5] can be described thus: Metabolic stability in human hepatocytes assessed as half life. The class given is ADME, cell-based, Liver, Hepatocyte.
The nature of series [6]: Cytotoxicity against human HeLaP4 cells. The class given is cell-based.
Series [7] has as its target Human immunodeficiency virus type 1 reverse transcriptase (Human immunodeficiency virus 1, UniProt Q72547, K103N). In words: Inhibition of RNA-dependent DNA polymerase activity of HIV1 reverse transcriptase K103N mutant.

Where only a bound is given, the exact number is not on record here.

For the compound `CCc1n[nH]c2cccc(Oc3cc(C#N)cc(C#N)c3)c12`, in series [1], the IC50 turned out to be 0.112 µM.

Regarding `COCc1n[nH]c2cccc(Oc3cc(C#N)cc(C#N)c3)c12`, the IC50 in series [1] came to 1.67 µM.

The compound `Cc1n[nH]c2ccc(Cl)c(Oc3cc(C#N)cc(C#N)c3)c12` displayed an IC50 in series [1] of 0.399 µM.

Turning to `Cc1n[nH]c2ccc(F)c(Oc3cc(C#N)cc(C#N)c3)c12`, the IC50 in series [1] was determined as 0.05 µM; in series [2], 0.145 µM; in series [3], 0.014 µM. Moreover, the values for the half-life in series [4] and in series [5] were above 2 h and above 6 h, respectively. In series [6], this compound showed a CC50 above 100 µM.

Regarding `CCc1n[nH]c2ccc(F)c(Oc3cc(C#N)cc(C#N)c3)c12`, the IC50 in series [1] was 0.025 µM; in series [7], 0.183 µM; in series [2] it was 0.032 µM; in series [3] it was 0.0046 µM. Also, the half-life in series [4] was above 2 h; in series [5], above 6 h. This compound gave a CC50 in series [6] above 100 µM.

Regarding `O=C1Nc2ccc(Cl)cc2[C@@](C#CC2CC2)(C(F)(F)F)O1` [EFAVIRENZ], the IC50 in series [3] came out at 0.0004 µM.

Take `CNCc1n[nH]c2cccc(Oc3cc(C#N)cc(C#N)c3)c12`: the IC50 in series [1] was above 30 µM.

Take `Cc1n[nH]c2c(CO)ccc(Oc3cc(C#N)cc(C#N)c3)c12`: the figures for the IC50 in series [1], in series [7] and in series [3] were 0.071 µM, 1.27 µM and 0.014 µM, respectively. Besides, the figures for the half-life in series [4] and in series [5] were above 2 h and 0.183 h, respectively. In addition, in series [6], the CC50 is above 100 µM.

On to `CC(C)c1nc(COC(N)=O)n(Cc2ccncc2)c1Sc1cc(Cl)cc(Cl)c1` [CAPRAVIRINE], for which the IC50 in series [3] came to 0.0005 µM. Also, the half-life in series [4] came out at 0.125 h.

On to `Cc1n[nH]c2cccc(Oc3cc(C#N)cc(C#N)c3)c12`, for which, in series [1], the IC50 worked out at 0.332 µM.

The record behind these values is ChEMBL document CHEMBL1140926, “Novel indazole non-nucleoside reverse transcriptase inhibitors using molecular hybridization based on crystallographic overlays” (J Med Chem, 2009).
